PPC-1+TRAIL kill = kills PPC-1 cancer cells in the presence of TRAIL | PPC-1 cells + TRAIL, ATPLite viability luminescence | cell killing (% activity), % at 4 µM or 5 µM | actives 0.41% (n = 220,000) | AID 1443;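 active means cell killing above 50% in the first pass at 4 µM, then a duplicate retest at 5 µM averaging 50% or more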;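 further: plate controls were cells with TRAIL plus DMSO for no effect and medium-only wells lacking cells for full effect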
HSP90 inh = HSP90 refolding inhibition in rabbit reticulocyte lysate | luciferase refolding luminescence, 3 h | inhibition, % at 5.6 µM | actives 0.91% (n = 290,000);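 active means inhibition above the screen-wide mean plus 3 SD, computed separately per campaign, cut at about 16% in these data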;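 further: 0% = DMSO wells and 100% = 60 µM geldanamycin wells; inhibitors lower the luminescence because luciferase stays unfolded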
STAT3 inh = reduces IL-6 driven STAT3 reporter signal; U3A cells, IL-6 STAT3-luciferase reporter, luminescence; host cell line lacks STAT1; inhibition, % at 5.5 µM; actives 0.89% (n = 190,000);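 active means inhibition above the mean inhibition across all screened compounds plus 3 SD, cut at about 44% in these data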;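 further: 0% = DMSO only wells and 100% = 100 µM nifuroxazide control wells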
FLuc inh counter = inhibits firefly luciferase, flagging false hits in luciferase inhibition screens | AID 1006 | inhibition, % at 10 µM | actives 1.5% (n = 200,000) | ATPLite firefly luciferase biochemical luminescence, 10 min | P08659;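 active means inhibition above about 50% when tested at 10 µM, limit read from the data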
Target sequence (P08659 whole entry, looked up): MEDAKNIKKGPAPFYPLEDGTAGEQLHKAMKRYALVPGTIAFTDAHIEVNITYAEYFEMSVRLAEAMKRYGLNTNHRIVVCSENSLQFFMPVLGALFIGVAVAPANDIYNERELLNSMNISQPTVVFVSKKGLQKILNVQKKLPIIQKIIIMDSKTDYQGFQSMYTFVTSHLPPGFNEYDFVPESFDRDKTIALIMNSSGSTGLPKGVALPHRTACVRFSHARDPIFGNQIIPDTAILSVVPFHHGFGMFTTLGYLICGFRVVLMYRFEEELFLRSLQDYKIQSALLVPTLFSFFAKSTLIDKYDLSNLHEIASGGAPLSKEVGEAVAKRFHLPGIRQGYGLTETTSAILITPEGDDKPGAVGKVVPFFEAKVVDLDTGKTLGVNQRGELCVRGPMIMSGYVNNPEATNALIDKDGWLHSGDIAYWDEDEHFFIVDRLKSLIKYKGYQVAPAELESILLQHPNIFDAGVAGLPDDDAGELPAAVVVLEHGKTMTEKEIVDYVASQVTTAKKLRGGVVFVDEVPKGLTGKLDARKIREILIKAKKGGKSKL
FLuc stim CS = affects firefly luciferase, flagging false hits in luciferase stimulation screens; P08659; ATPlite luciferase biochemical, luminescence, 10 min; 0 = ATP-free wells, 1 = DMSO control; activation factor at 10 µM; 200,000 tested, under 10 active; AID 1027;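 active means luciferase activation factor, scaled between plate controls, of at least 2 with compound at 10 µM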
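Material: Luciferase/luciferin reagent mix; Doses: test compounds dosed from 2 mM stocks in 100% DMSO; Schedule: 10 min incubation after luciferase reagent addition, room temperature; Measured by: luminescence from luciferase reaction; Read-out: luminescence gain marking luciferase activators.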
C8 TRAIL sens = caspase-8 TRAIL sensitization; actives 1% (n = 360,000); NB7+C8 cells + TRAIL, ATPlite viability luminescence; inhibition (viability loss, TRAIL sensitization), % at 10 µM; AID 624354;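 active means compounds causing at least 50% loss of cell viability in the single-dose screen, relative to plate controls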
HSP90 inh confirm = confirmation of HSP90 inhibitors; shares compounds with HSP90 inh; rabbit reticulocyte lysate, luciferase refolding luminescence, 3 h; inhibition, % at 5.9 µM; actives 64% (n = 2,300); AID 1846; in the data active means inhibition above about 18%;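 further: 0% = vehicle wells and 100% = reference inhibitor wells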
FLuc counter = blocks native firefly luciferase in HSP90 counter-screen; shares compounds with HSP90 inh; purified native firefly luciferase, luminescence; inhibition, % at 5.9 µM; actives 48% (n = 2,300);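 active means inhibition above the mean inhibition of all tested sample wells plus 3 SD, cut at about 10% in these data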;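 further: 0% = DMSO with luciferase and 100% = wells lacking luciferase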
* hit, by the source's call; . = no result shown; ! = a repeat was not active. In the library only some 2.2% were active in any assay of this set; here they are far more common.

SMILES | PPC-1+TRAIL kill | HSP90 inh | STAT3 inh | FLuc inh counter | FLuc stim CS | C8 TRAIL sens | HSP90 inh confirm | FLuc counter
Cc1ccc(C(=O)Nc2ccsc2C(=O)O)cc1 | . | 18.0* | . | . | . | 30.0 | 13.4 | -1.4
CC(=O)c1cccc(NC(=O)C(C)OC(=O)CCN=C2NS(=O)(=O)c3ccccc32)c1 (stereo unspecified) | . | . | . | . | . | -13.5 | . | .
O=C(C1=C[C@H](c2csc3ccccc23)C[C@H](OCCCCO)O1)N1CCN(Cc2ccc3c(c2)OCO3)CC1 | -11.5 | 19.1* | . | -2.3 | 1 | -16.2 | -6.3 | -13.4
S=C(Nc1cccnc1)Nc1ccccc1Br | 0.9 | 25.5* | 8.6 | -5.8 | 1.1 | 19.1 | -9.8 | -10.5
COc1ccc(OCc2cccc(C(=O)NN)c2)cc1 | 26.1 | 43.9* | 97.8* | 30.0 | 0.7 | 33.5 | 54.1* | 30.3*
O=c1cc(-c2ccc(Cl)cc2)[nH][nH]1 | -1.5 | 29.2* | 5.6 | -2.6 | 1 | -4.8 | 3.6 | -11.7
Nc1cc(-c2ccccc2)ccc1O | 19.7 | 23.7*! | 2.1 | 9.9 | 0.9 | 6.7 | 80.1* | -17.6
CCCC(=O)N1CCN(c2ccc(NC(=O)c3cccs3)cc2Cl)CC1 | . | -2.1 | 9.4 | -5.5 | 1.1 | -4.9 | . | .
CC(C)(C)CC(=O)O/N=C(\N)c1ccccn1 | 24.9 | 21.5* | 24.0 | 51.1* | 0.5 | 36.1 | 35.2* | 22.4*
CCC(=O)N1CCN(c2ccc(NC(=O)c3ccco3)cc2Cl)CC1 | . | 1.4 | . | . | . | -10.2 | . | .
CN(C)S(=O)(=O)c1ccc(C(=O)Nc2nnc(SCc3ccccc3)s2)cc1 | 3.0 | 3.3 | -5.6 | -1.1 | 1 | 4.8 | . | .
CC1(/[N+]([O-])=C\c2ccccc2F)CCCCC1=O (stereo unspecified) | 9.7 | 3.7 | . | . | . | -13.2 | . | .
C[n+]1ccccc1/C=C1\Sc2ccccc2N1CCO | . | 17.5* | . | . | . | -0.9 | 0.1 | -2.1
COc1ccc(-c2nc3ccccc3c(=O)n2NC(=O)c2cccnc2Cl)cc1OC | -0.7 | -0.8 | 4.2 | -5.2 | 1.1 | 0.1 | . | .
CCOC(=O)c1c(-c2ccc(C)o2)csc1NC(=S)NC(=O)N(C)C | 12.3 | 2.2 | 13.0 | -4.7 | 1 | -6.3 | . | .
CCc1c(C)[nH]c(C(=O)OCc2ccccc2)c1C | 5.7 | 24.3* | 7.1 | -1.2 | 1 | 2.3 | -2.3 | -13.1
N/C(=N\OC(=O)/C=C/c1ccccc1Cl)c1ccncc1 | . | 30.6* | 16.4 | 23.5 | 0.8 | 7.6 | 2.4 | -19.1
CC(=O)Oc1ccc(NC(=O)Cc2ccccc2)cc1 | 3.6 | -1.7 | 2.5 | 7.5 | 0.9 | -1.1 | . | .
C=CCN=c1scc(-c2ccc(F)cc2)n1/N=C/c1ccccn1 | 17.0 | 4.5 | -4.7 | -1.1 | 1 | 44.1 | . | .
Cc1cccnc1NC(=O)Cn1nc([N+](=O)[O-])cc1C | -4.6 | 2.3 | 7.0 | -4.2 | 1 | -10.8 | . | .
Cc1ccc(-c2cnn3c(N4CCOCC4)cc(C)nc23)cc1 | . | 39.7* | . | . | . | 26.2 | 47.7* | 53.5*
COc1cc(NCCCC(C)N)c2ncccc2c1 (stereo unspecified) | . | 23.1* | 1.3 | . | . | 17.8 | 5.0 | -6.2
COc1ccc(C(=O)Nn2c(SCC(=O)c3ccc(Cl)cc3)nc3ccccc3c2=O)cc1 | 40.7 | 77.2* | 25.9 | 10.3 | 0.9 | 13.8 | 52.7* | 45.6*
COc1ccccc1/C=C/C(=O)Nc1cccc(C(C)=O)c1 | 9.0 | -3.2 | 9.2 | 17.0 | 0.8 | -4.3 | . | .
O=C1C(SCCO)=C(SCCO)C(=O)c2ccccc21 | . | . | . | . | . | 23.7 | . | .
SMILES | PPC-1+TRAIL kill | HSP90 inh | STAT3 inh | FLuc inh counter | FLuc stim CS | C8 TRAIL sens | HSP90 inh confirm | FLuc counter
O=C(O)CSc1nnc(-c2ccc3c(c2)OCO3)o1 | -24.4 | 2.5 | -4.6 | 6.6 | 0.9 | -12.4 | . | .
Cc1cc(C)c2nc(NC(=O)c3ccco3)sc2c1 | . | 18.3* | . | . | . | 35.0 | 38.8* | 33.0*
Cc1cc(C(=O)CCC(=O)N(C)CC(=O)Nc2ccc(OC(F)(F)F)cc2)c(C)s1 | . | . | . | . | . | -9.9 | . | .
O=C(Cc1ccccc1)NNc1ccc2ccccc2c1 | 9.7 | 38.6* | -15.4 | -5.8 | 1.1 | -2.3 | 5.2 | -2.8
O=C(/C=C/c1ccc(F)cc1)c1ccccc1Br | 29.4 | 2.9 | 15.0 | 3.1 | 1 | 12.0 | . | .
CN(C)c1ccc(N=Nc2ccc(C(=O)O)cc2)cc1 | . | 31.4* | . | . | . | 50.6* | 53.0* | 84.2*
CCOc1ccc(OCc2cccc(C(=O)N/N=C/c3cccnc3)c2)cc1 | 41.2 | 31.1* | 95.5* | 46.7 | 0.5 | 44.6 | 23.2* | -4.0
COc1ccc(-c2sc(Nc3ccc(F)c(F)c3F)nc2CCC(=O)NN)cc1 | . | 13.6 | . | . | . | -13.1 | . | .
O=C(O)c1ccc(NC(=S)NC(=O)c2cncc(Br)c2)cc1 | . | 51.2* | . | . | . | -6.7 | 24.7* | -2.4
COc1cccc(-c2nc(-c3ccccn3)no2)c1OC | 11.8 | -2.0 | 14.9 | 25.4 | 0.7 | 11.5 | . | .
CN=c1scc(-c2ccccc2F)n1/N=C/c1ccc(O)c(O)c1O | 46.9 | 22.1* | 50.5* | 97.9* | 0 | 83.5* | 92.4* | 89.0*
COc1ccc(OC)c(/C=N/Nc2nncn2/N=C/c2cc(OC)ccc2OC)c1 | 11.6 | 42.0* | -7.5 | 4.5 | 1 | -14.3 | -2.2 | -12.5
Cc1cccc(NC(=O)c2ccc3c(c2)OCCO3)c1 | . | 33.5* | . | . | . | 87.0* | 48.5* | 35.5*
N/C(=N\OC(=O)c1ccc(Cl)cc1Cl)c1ccncc1 | 4.0 | -2.2 | . | . | . | 36.6 | . | .
O=C(O)c1ccc(/C=C/c2nc3ccccc3c(=O)[nH]2)cc1 | . | -2.0 | . | . | . | 3.6 | . | .
Cc1ccc([N+](=O)[O-])cc1N=C1C(=O)Nc2ccccc21 | . | 22.1* | . | . | . | 2.5 | -2.0 | -10.8
C=CCN(Cc1nc(-c2ccccc2)no1)C(=O)c1ccc2c(c1)OCO2 | . | 1.3 | . | . | . | -12.9 | . | .
COc1cccc(C(=O)NCC(=O)OCC(=O)NC2CCCCC2)c1 | . | . | . | . | . | -8.2 | . | .
CCc1nnc(N/N=C/c2c(C)[nH]c3ccccc23)n1N | 5.1 | 75.0* | 4.8 | -3.6 | 1 | -9.3 | -0.8 | -3.4
O=C(Nc1ccsc1C(=O)O)c1ccc(Cl)cc1 | . | 6.9 | . | . | . | -1.7 | . | .
O=C(Oc1ccc2ccccc2c1Br)N1CCCCCC1 | 33.3 | 21.7* | 0.8 | 46.7 | 0.5 | 34.1 | 42.9* | 26.2*
CC1(C)N=C(N)N=C(N)N1c1cccc(C(=O)O)c1 | 1.1 | 6.2 | 4.3 | -8.2 | 1.1 | 3.0 | . | .
O=C(Cc1c[nH]c2ccccc12)NCc1ccc(Cl)cc1Cl | 8.9 | -1.5 | -16.4 | 14.4 | 0.9 | -4.2 | . | .

Source: PubChem (several laboratories)
